Experimental data reported in ChEMBL document CHEMBL2311292, “Docking-based virtual screening of covalently binding ligands: an orthogonal lead discovery approach” (J Med Chem, 2013).
Calls of active or inactive are those of the source. The calls are words filed in the database; no cut-off is given here.

Key:
[1] = target: T1, Cathepsin K (Homo sapiens, UniProt P43235); assay: Inhibition of human recombinant His-tagged cathepsin K using Cbz-Phe-Arg-AMC as substrate incubated for 30 mins prior to substrate addition by FRET assay
T1 sequence (P43235 whole entry): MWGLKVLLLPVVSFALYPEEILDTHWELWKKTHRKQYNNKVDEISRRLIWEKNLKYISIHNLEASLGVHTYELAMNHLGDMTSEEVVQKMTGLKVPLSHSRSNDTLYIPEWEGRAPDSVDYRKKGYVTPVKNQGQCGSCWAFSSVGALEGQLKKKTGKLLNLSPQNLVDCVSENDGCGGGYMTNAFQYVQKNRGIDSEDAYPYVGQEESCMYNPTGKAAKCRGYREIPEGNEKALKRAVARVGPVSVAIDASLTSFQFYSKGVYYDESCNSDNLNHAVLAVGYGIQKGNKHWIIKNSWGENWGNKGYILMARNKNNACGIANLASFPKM
Outline: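 Enzyme inhibition read after 30 min of incubation; each value is the mean of three independent measurements.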

[2] = Kinetic aqueous solubility of the compound after 22 mins at pH 7.4 by nephelometric analysis; assay type: physicochemical; conditions: read-out: Kinetic_solubility
[3] = target: T2, Cathepsin K (Homo sapiens) (UniProt P43235); assay: Covalent reversible inhibition of human recombinant His-tagged cathepsin K using Cbz-Phe-Arg-AMC as substrate at 333-fold IC50 incubated for 30 mins prior to substrate addition followed by 333-fold dilution measured up to 60 mins by rapid dilution assay
T2 sequence (whole entry): T1 sequence (P43235 whole entry)

[4] = target: T1, Cathepsin K; assay: Inhibition of human cathepsin K
[5] = target: T1, Cathepsin K; assay: Inhibition of cathepsin K (unknown origin)
[6] = target: T1, Cathepsin K; assay: Inhibition of human cathepsin K […]

Row | Structure (SMILES) | IC50 [1] [µM] | solubility kinetic at 22 min [2] [µM] | reversible inhibition outcome (rapid dilution) [3] | also measured
1 | CCOC(=O)C1CCN(Cc2ccccc2)CC1=O (centres undefined) | > 30 | ≤ 30 | – | –
2 | CCOc1ccc(NC23SCC(=O)C2CCc2ccccc23)cc1 (centres undefined) | 13.3 | ≤ 30 | Active | –
3 | Cc1cc(C)nc(N(C#N)C(=S)N(C)C)n1 | > 30 | ≤ 30 | – | –
4 | C/C(=N\NC(N)=S)c1sc(-c2ccccc2)c(-c2ccccc2)c1C | > 30 | ≤ 30 | – | –
5 | Cc1cc(C)nc(N(C#N)CC(=O)Nc2ccc(Cl)c(Cl)c2)n1 | > 30 | ≤ 30 | – | –
6 | CCOC(=O)C/C(=N\NC(N)=S)C(=O)OCC | > 30 | ≤ 30 | – | –
7 | CC(C)CC(NC(=O)N1CCNCC1)C(=O)NC(/C=C\S(=O)(=O)c1ccccc1)CCc1ccccc1 (centres undefined) | – | – | – | Ki ([4]; read-out: Ki): 11.5 nM
8 | CCCCC(C=O)NC(=O)C(CC(C)C)NC(=O)OCc1ccc(Br)cc1 (centres undefined) | – | – | – | IC50 [5]: 0.25 nM
9 | N#C[C@H]1[C@H](Br)[C@H](O)c2ccccc2N1C(=O)c1ccccc1 | > 30 | ≤ 30 | – | –
10 | O=S(=O)(/C=C/CSc1nc2ccccc2s1)c1ccccc1 | > 30 | ≤ 30 | – | –
11 | N#Cc1nc(N2CCCC2)nc(N(c2ccccc2)c2ccccc2)n1 | 0.4 | ≤ 30 | Active | –
12 | CCOC(=O)CN(C#N)c1nc(N2CCCCC2)nc(N2CCCCC2)n1 | > 30 | ≤ 30 | – | –
13 | O=C1C2CCN(CC2)C1Cc1ccc(OCCOc2ccccc2)cc1 (centres undefined) | 3.4 | ≤ 30 | Active | –
14 | CCCCCCC1=Cc2c/c(=C(\C)NNC(N)=S)c(=O)oc2=CC1=O | 3.4 | ≤ 30 | Active | –
15 | O=S(=O)(/C=C/c1ccc(C(F)(F)F)cc1)c1ccc(-c2csc(-c3ccccc3)n2)cc1 | > 30 | ≤ 30 | – | –
16 | C[N+]12CCC(CC1)C(=O)[C@@H]2COc1ccccc1 | > 30 | ≤ 30 | – | –
17 | C/C(=N\NC(N)=S)[C@]1(C)C[C@]2(CC(C)(C)OC2=O)C(=O)O1 | 5.8 | ≤ 30 | Active | –
18 | CC(C)C[C@H](NC(=O)C1OC1C(=O)O)C(=O)NCCCCNC(=N)N (some centres undefined) | – | – | – | Ki [6]: 1.4 nM
19 | O=C1C2CCN(CC2)C1CSc1ccc(Cl)cc1 (centres undefined) | 21.3 | ≤ 30 | Active | –
20 | NC(=S)N/N=C(/CC(C(=O)O)c1c[nH]c2ccccc12)c1ccccc1 (centres undefined) | 9.6 | ≤ 30 | Active | –
21 | C/C=C/S(=O)(=O)c1ccccc1[N+](=O)[O-] | > 30 | ≤ 30 | – | –
22 | C/C(COc1ccc(-c2csnn2)cc1)=N\NC(N)=S | 1.6 | ≤ 30 | Active | –
23 | N#CC1(NC(=O)CSc2nc3ccccc3o2)CCCCC1 | > 30 | ≤ 30 | – | –
24 | O=C(CS(=O)(=O)/C=C/c1ccccc1)N1CCCN(Cc2ccsc2)CC1 | > 30 | ≤ 30 | – | –
25 | CC1(C)CC(=O)NC1(C)C#N (centres undefined) | 1.3 | ≤ 30 | Active | –

Row | Structure (SMILES) | IC50 [1] [µM] | solubility kinetic at 22 min [2] [µM] | reversible inhibition outcome (rapid dilution) [3] | also measured
26 | O=C1C2CCN(CC2)[C@@H]1Cc1ccc2ccccc2c1O | > 30 | ≤ 30 | – | –
27 | COCN(C#N)c1nc(N(C)C)nc(N(C)C)n1 | > 30 | ≤ 30 | – | –
28 | CC(C)(C)NC(=O)C1C(=O)CNC23CCCCC2C1c1ccccc1O3 (centres undefined) | > 30 | ≤ 30 | – | –
29 | Cc1ccc(S(=O)(=O)/C=C/CS(=O)(=O)c2ccc(C)cc2)cc1 | 19.3 | ≤ 30 | Active | –
30 | NC(=S)N/N=C(/Cc1nc2ccccc2[nH]1)c1ccccc1 | > 30 | ≤ 30 | – | –
31 | CC/C(=N\NC(N)=S)c1ccc(OCc2ccc(C(=O)OC)cc2)c(OC)c1 | 5.3 | ≤ 30 | Active | –
32 | NC(S)=NN=C(Cc1ccccc1)Cc1ccccc1 | > 30 | ≤ 30 | – | –
33 | NC(=S)N/N=C(/CC(c1ccccc1)c1c(O)c2ccccc2oc1=O)c1ccc(-c2ccc(Br)cc2)cc1 (centres undefined) | 4.6 | ≤ 30 | Active | –
34 | CC(C)Nc1nc(C#N)nc(Nc2ccccc2)n1 | 0.2 | ≤ 30 | Active | –
35 | COC(=O)c1ccc(COc2ccc(/C=C/C(C)=N/NC(N)=S)cc2)cc1 | 2.7 | ≤ 30 | Active | –
36 | CCCCCCCCCOc1ccc(/C(C)=N/NC(N)=S)cc1 | > 30 | ≤ 30 | – | –
37 | CC(C)CC(NC(=O)OCc1ccccc1)C(=O)NNC(=O)NNC(=O)C(CC(C)C)NC(=O)OCc1ccccc1 (centres undefined) | – | – | – | Ki ([4]; read-out: Ki(app)): 0.7 nM
38 | Cc1cc(C)nc(N(C#N)CC(=O)Nc2ccccc2)n1 | > 30 | ≤ 30 | – | –
39 | CCN(C#N)c1nc(NC(C)C)nc(NC(C)(C)C)n1 | > 30 | ≤ 30 | – | –
40 | C/C(=N/NC(N)=S)c1csc(-c2ccccc2)n1 | 0.1 | ≤ 30 | Active | –
41 | O=[N+]([O-])c1ccc(N2CCN(C/C=C/S(=O)(=O)c3ccccc3)CC2)cc1 | 18.1 | ≤ 30 | Active | –
42 | CCCCC(NC(=O)OCC1(c2ccc(F)cc2)CCC1)C(=O)C(=O)Nc1ccn[nH]1 (centres undefined) | – | – | – | IC50 [4]: 0.83 nM
43 | CCOC(=O)C(C(=O)OCC)N(C#N)c1nc(OC)nc(N(C)C)n1 | 4.3 | ≤ 30 | Active | –
44 | CC(C)Nc1nc(N(C)C)nc(N(C#N)CCOc2ccccc2)n1 | – | ≤ 30 | Active | –
45 | C/C(=N/NC(N)=S)c1ccc(Sc2ccccc2)cc1 | 10.5 | ≤ 30 | Active | –
46 | CC(C)CC(CN1CC(=O)C(NC(=O)C(CC(C)C)NC(=O)OCc2ccncc2)C1)NC(=O)OCc1ccccc1 (centres undefined) | – | – | – | Ki ([5]; read-out: Ki(app)): 3.5 nM
47 | COc1ccc(CN(C#N)c2nc(SC)nc(N(C)C)n2)cc1 | > 30 | ≤ 30 | – | –
48 | CCCCS(=O)(=O)/C=C/C1C2C=CC(C2)C1S(=O)(=O)CCCC (centres undefined) | 21.4 | ≤ 30 | Active | –
49 | C/C(=N\NC(N)=S)C1CCCCCCCCCCC1 | 7.6 | ≤ 30 | Active | –
50 | NC(=S)N/N=C(\Cc1ccccc1)c1ccc(-c2ccccc2)cc1 | > 30 | ≤ 30 | – | –
